In ChEMBL document CHEMBL2434928, “New derivatives of salicylamides: Preparation and antimicrobial activity against various bacterial species” (2013):
≈ marks a conversion by molar mass, not a printed value.

Experiments:
Assay type in all cases: functional
Mycobacterium marinum = experiment: Antimycobacterial activity against Mycobacterium marinum CAMP 5644 after 21 days; details: CAMP 5644, 504 h
Summary of the method: (§1)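 MIC by broth microdilution in Middlebrook 7H9 with ADC enrichment. Compounds were dissolved in DMSO. Inoculum: colonies in sterile water adjusted to 0.5 McFarland, then diluted 1:1000 in sterile water. Drug-free, sterility and medium+DMSO controls were included. Wells were read visually after static incubation in the dark.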

Pasteurella multocida = experiment: Antimicrobial activity against Pasteurella multocida clinical isolate after 24 hrs by broth microdilution method
Summary of the method: (§2)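 Broth microdilution MIC in Mueller–Hinton broth, per modified NCCLS guidelines. Strains were grown on nutrient agar with 5% ovine blood. Colonies were suspended in PBS (pH 7.2–7.3), adjusted to 0.5 McFarland, then diluted 1:20 in MH broth. Compounds were in DMSO, ≤2.5% final. Drug-free, sterility and DMSO controls were included.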

Staphylococcus aureus [1] = experiment: Antimicrobial activity against methicillin-resistant Staphylococcus aureus 3202 after 24 hrs by broth microdilution method; details: Staphylococcus aureus, 3202, 24 h
Summary of the method: (§3)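 Colonies grown on nutrient agar with 5% ovine blood were suspended in PBS (pH 7.2–7.3), adjusted to 0.5 McFarland, and diluted 1:20 in Mueller–Hinton broth. Compounds were dissolved in DMSO (final ≤2.5%) and tested by NCCLS-modified broth microdilution with drug-free, sterility and broth+DMSO controls.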

Staphylococcus aureus [2] = experiment: Antimicrobial activity against methicillin-resistant Staphylococcus aureus 630 after 24 hrs by broth microdilution method; details: Staphylococcus aureus, 630, 24 h; summary of the method: as §3
Clostridium perfringens = experiment: Antimicrobial activity against Clostridium perfringens CNCTC 5770 after 24 hrs by broth microdilution method; details: CNCTC 5770, 24 h
Summary of the method: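 Colonies grown on blood agar (nutrient agar, 5% ovine blood) were suspended in PBS pH 7.2–7.3, set to 0.5 McFarland, and diluted 1:20 in MH broth for the final inoculum. Compounds were in DMSO (≤2.5% final), tested by NCCLS-modified microdilution with drug-free, sterility and DMSO controls.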

[3] = system: Mycolicibacterium smegmatis; experiment: Antimycobacterial activity against Mycobacterium smegmatis ATCC 700084 after 3 days; details: ATCC 700084, 72 h
Summary of the method: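 Middlebrook 7H9 plus ADC broth microdilution MIC, with compounds in DMSO. Colonies were suspended in sterile water to 0.5 McFarland, then diluted 1:1000 in sterile water. Drug-free, sterility and DMSO controls were included. The visual read followed 3 days of static aerobic incubation at 37 °C in darkness.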

Bacillus cereus = experiment: Antimicrobial activity against Bacillus cereus ATCC 14579 after 24 hrs by broth microdilution method; details: ATCC 14579, 24 h; summary of the method: as §2
Mycobacterium kansasii = experiment: Antimycobacterial activity against Mycobacterium kansasii DSM 44162 after 7 days; details: DSM 44162, 168 h; summary of the method: as §1
Staphylococcus aureus [4] = experiment: Antimicrobial activity against Staphylococcus aureus ATCC 29213 after 24 hrs by broth microdilution method; details: ATCC 29213, 24 h; summary of the method: as §2
Staphylococcus aureus [5] = experiment: Antimicrobial activity against methicillin-resistant Staphylococcus aureus 63718 after 24 hrs by broth microdilution method; details: Staphylococcus aureus, 63718, 24 h; summary of the method: as §3

SMILES | MIC (Mycobacterium marinum) [µM] | MIC (Pasteurella multocida) [µM] | MIC (Staphylococcus aureus [1]) [µM] | MIC (Staphylococcus aureus [2]) [µM] | MIC (Clostridium perfringens) [µM] | MIC [3] [µM] | MIC (Bacillus cereus) [µM] | MIC (Mycobacterium kansasii) [µM] | MIC (Staphylococcus aureus [4]) [µM] | MIC (Staphylococcus aureus [5]) [µM]
O=C(N[C@@H](Cc1ccccc1)C(=O)Nc1ccc(Cl)c(Cl)c1)c1ccc(Cl)cc1O | 138 (≈ 64 µg/mL) | > 552 | 1.07 (≈ 0.496 µg/mL) | 2.15 (≈ 0.997 µg/mL) | 34.5 (≈ 16 µg/mL) | 69 (≈ 32 µg/mL) | 1.07 (≈ 0.496 µg/mL) | 34.5 (≈ 16 µg/mL) | 1.07 (≈ 0.496 µg/mL) | 2.15 (≈ 0.997 µg/mL)
Cc1ccc(NC(=O)c2cc(Cl)ccc2O)cc1 | 61.1 (≈ 16 µg/mL) | 1.91 (≈ 0.5 µg/mL) | > 978 | > 978 | > 978 | > 978 | 30.6 (≈ 8 µg/mL) | 30.6 (≈ 8 µg/mL) | > 978 | > 978
Cc1ccc(NC(=O)[C@H](Cc2ccccc2)NC(=O)c2cc(Cl)ccc2O)cc1 |  | > 626 | > 626 | > 626 | > 626 |  | > 626 |  | > 626 | > 626
CC(C)[C@H](NC(=O)OCc1ccccc1)C(=O)Oc1ccc(Cl)cc1C(=O)Nc1ccccc1 |  | > 517 |  |  |  |  | > 517 |  | > 517 | 
Cc1ccc(NC(=O)c2cc(Cl)ccc2OC(=O)[C@H](C)NC(=O)OCc2ccccc2)cc1 | 68.5 (≈ 32 µg/mL) | 2.14 (≈ 0.999 µg/mL) |  |  |  | > 548 | 7.13 (≈ 3.33 µg/mL) | 17.1 (≈ 8 µg/mL) | 34.3 (≈ 16 µg/mL) | 
Cc1ccc(NC(=O)c2cc(Cl)ccc2OC(=O)[C@@H](NC(=O)OCc2ccccc2)C(C)C)cc1 | 259 (≈ 128 µg/mL) | 4.04 (≈ 2 µg/mL) |  |  |  | 259 (≈ 128 µg/mL) | 32.3 (≈ 16 µg/mL) | 129 (≈ 63.9 µg/mL) | 32.3 (≈ 16 µg/mL) | 
Cc1ccc(NC(=O)c2cc(Cl)ccc2OC(=O)[C@H](Cc2ccccc2)NC(=O)OCc2ccccc2)cc1 | 118 (≈ 64.1 µg/mL) | 7.36 (≈ 4 µg/mL) |  |  |  | 236 (≈ 128 µg/mL) | 29.5 (≈ 16 µg/mL) | 58.9 (≈ 32 µg/mL) |  | 
Cc1ccc(NC(=O)[C@@H](NC(=O)c2cc(Cl)ccc2O)C(C)C)cc1 | 355 (≈ 128 µg/mL) | 88.7 (≈ 32 µg/mL) | 88.7 (≈ 32 µg/mL) | > 709 | 88.7 (≈ 32 µg/mL) | > 709 | 22.2 (≈ 8 µg/mL) | 88.7 (≈ 32 µg/mL) | 88.7 (≈ 32 µg/mL) | > 709
CC(C)[C@H](NC(=O)OCc1ccccc1)C(=O)Oc1ccc(Cl)cc1C(=O)Nc1ccc(Br)cc1 | 14.3 (≈ 8 µg/mL) | 0.89 (≈ 0.498 µg/mL) | 1.78 (≈ 0.997 µg/mL) | 1.78 (≈ 0.997 µg/mL) | 3.57 (≈ 2 µg/mL) | 57.2 (≈ 32 µg/mL) | 1.78 (≈ 0.997 µg/mL) | 14.3 (≈ 8 µg/mL) | 3.57 (≈ 2 µg/mL) | 3.57 (≈ 2 µg/mL)
O=C(N[C@@H](Cc1ccccc1)C(=O)Oc1ccc(Cl)cc1C(=O)Nc1ccc(Cl)c(Cl)c1)OCc1ccccc1 | 26.8 (≈ 16 µg/mL) | 0.83 (≈ 0.496 µg/mL) | 0.2 (≈ 0.12 µg/mL) | 0.2 (≈ 0.12 µg/mL) | 1.67 (≈ 0.998 µg/mL) | 26.8 (≈ 16 µg/mL) | 0.41 (≈ 0.245 µg/mL) | 13.4 (≈ 8 µg/mL) | 1.67 (≈ 0.998 µg/mL) | 0.2 (≈ 0.12 µg/mL)
CC1(C)S[C@@H]2[C@H](NC(=O)[C@H](N)c3ccccc3)C(=O)N2[C@H]1C(=O)O [AMPICILLIN] |  | 1.43 (≈ 0.5 µg/mL) | > 45.8 | > 45.8 | < 0.72 |  | > 45.8 |  | 5.72 (≈ 2 µg/mL) | > 45.8
O=C(O)c1cn(C2CC2)c2cc(N3CCNCC3)c(F)cc2c1=O [CIPROFLOXACIN] |  |  | > 48.3 | > 48.3 |  |  |  |  | > 48.3 | > 48.3
NNC(=O)c1ccncc1 [ISONIAZID] | 467 (≈ 64 µg/mL) |  |  |  |  | 117 (≈ 16 µg/mL) |  |  |  | 
